Each structure is given as a SMILES string.

Assay [1] can be described thus: DPPH˙ radical scavenging assay. As to conditions: read-out: DPPH˙ scavenging activity (EC50); 37 °C 30 min, OD 540 nm; mean ± SD. The procedure, abridged:
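Assay mixtures were 50 μL DPPH˙ working solution in ethanol plus 50 μL test compound in DMSO (sample solutions 0.02–20 mM). Ethanol replaced DPPH˙ in sample-control and blank wells. Mixtures were incubated at 37 °C for 30 min and read at OD 540 nm, in triplicate. Scavenging rate was calculated by formula. EC50 was derived by nonlinear regression from three independent experiments.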
On the technique in general: Loss of DPPH colour is used to gauge radical scavenging.

A further assay has as its system L02 cells. The experiment in a line: MTT assay for H2O2-treated L02 cells. The assay is classed as cell-based. As to conditions: Homo sapiens, L02, read-out: L02 cell viability after H2O2. The procedure, abridged: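 Cells were grown in RPMI-1640 with 10% FBS at 37 °C, 5% CO2. PC12 cells were seeded at 5 × 10^5 cells per mL and incubated 16 h; L02 cells at 1 × 10^5 cells per mL, 24 h. Test compound (final 10 μM, from 20 mM DMSO stock) or DMSO was added for 0.5 h. Then 10 μL H2O2 (1 mM in medium) or medium was added for 2 h, followed by MTT for 4 h.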

As to `O=C1O[C@H]([C@@H](O)CO)C(O)=C1O` [VC, vitamin C], the EC50 in assay [1] was 230 ± 90 µM. Consider `O=C(O)c1cc(O)c(O)c(O)c1` [GA, gallic acid], for which the viability at 10 µM in the assay on L02 cells stood at 37.8%. For the same compound, the concentration giving a half-maximal response (EC50) in assay [1] worked out at 50 ± 10 µM.

In general, EC50 refers to the concentration giving half of the maximal effect. As usually defined, the viability is a per cent measure of how many cells are alive, often set against a control.

Values taken from publication PMC9051925 (RSC Advances, 2020).
